From ChEMBL document CHEMBL3627671, “Novel derivatives of nitro-substituted salicylic acids: Synthesis, antimicrobial activity and cytotoxicity” (Bioorg Med Chem, 2015)
Converted amounts (≈) assume the structure as drawn.

What was measured:
Type in all cases: functional
Mycobacterium kansasii [1] = assay: Antimycobacterial activity against Mycobacterium kansasii 6509/96 after 7 days; conditions: 6509/96, 168 h
Summary of the method: (§1)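 Šula's semisynthetic medium micromethod at 37 °C, read after 7, 14 and 21 days. The 1.0 McFarland suspension was diluted 10^-4. MIC determined. 6509/96 is a clinical isolate.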

Mycobacterium avium [2] = assay: Antimycobacterial activity against Mycobacterium avium 330/80 after 21 days; conditions: 330/80, 504 h
Mycobacterium kansasii [3] = assay: Antimycobacterial activity against Mycobacterium kansasii 235/80 after 21 days; conditions: 235/80, 504 h; summary of the method: as §1
Mycobacterium kansasii [4] = assay: Antimycobacterial activity against Mycobacterium kansasii 235/80 after 14 days; conditions: 235/80, 336 h; summary of the method: as §1
Mycobacterium kansasii [5] = assay: Antimycobacterial activity against Mycobacterium kansasii 235/80 after 7 days; conditions: 235/80, 168 h; summary of the method: as §1
[6] = system: Mycobacterium tuberculosis; assay: Antimycobacterial activity against Mycobacterium tuberculosis H37Rv 331/88 after 21 days; conditions: H37Rv 331/88, 504 h
Mycobacterium kansasii [7] = assay: Antimycobacterial activity against Mycobacterium kansasii 6509/96 after 21 days; conditions: 6509/96, 504 h; summary of the method: as §1
Mycobacterium kansasii [8] = assay: Antimycobacterial activity against Mycobacterium kansasii 6509/96 after 14 days; conditions: 6509/96, 336 h; summary of the method: as §1
[9] = system: Mycobacterium tuberculosis; assay: Antimycobacterial activity against Mycobacterium tuberculosis H37Rv 331/88 after 14 days; conditions: H37Rv 331/88, 336 h
Mycobacterium avium [10] = assay: Antimycobacterial activity against Mycobacterium avium 330/80 after 14 days; conditions: 330/80, 336 h
Staphylococcus aureus [11] = assay: Antibacterial activity against methicillin-resistant Staphylococcus aureus H 5996/08 after 48 hrs by microdilution broth method; conditions: H 5996/08, 48 h
Klebsiella pneumoniae [12] = assay: Antibacterial activity against Klebsiella pneumoniae D 11750/08 after 48 hrs by microdilution broth method; conditions: D 11750/08, 48 h
Summary of the method: (§2)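 Mueller-Hinton broth microdilution (modified M07-A07), pH 7.4 (±0.2). Compounds dissolved in DMSO, tested at final 500 to 0.49 µmol/L. Inoculum in sterile water matched to 0.5 McFarland. Incubated in the dark, humid atmosphere, 35 °C, read at 24 and 48 h visually and at 540 nm. MIC taken as ≥95% growth reduction (IC95) versus control.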

Pseudomonas aeruginosa [13] = assay: Antibacterial activity against Pseudomonas aeruginosa CCM 1961 after 48 hrs by microdilution broth method; conditions: CCM 1961, 48 h; summary of the method: as §2
Staphylococcus aureus [14] = assay: Antibacterial activity against Staphylococcus aureus CCM 4516/08 after 24 hrs by microdilution broth method; conditions: CCM 4516/08, 24 h
Staphylococcus aureus [15] = assay: Antibacterial activity against methicillin-resistant Staphylococcus aureus H 5996/08 after 24 hrs by microdilution broth method; conditions: H 5996/08, 24 h
[16] = system: Staphylococcus epidermidis; assay: Antibacterial activity against Staphylococcus epidermidis H 6966/08 after 24 hrs by microdilution broth method; conditions: H 6966/08, 24 h; summary of the method: as §2
[17] = system: Staphylococcus epidermidis; assay: Antibacterial activity against Staphylococcus epidermidis H 6966/08 after 48 hrs by microdilution broth method; conditions: H 6966/08, 48 h; summary of the method: as §2
Staphylococcus aureus [18] = assay: Antibacterial activity against Staphylococcus aureus CCM 4516/08 after 48 hrs by microdilution broth method; conditions: CCM 4516/08, 48 h
Pseudomonas aeruginosa [19] = assay: Antibacterial activity against Pseudomonas aeruginosa CCM 1961 after 24 hrs by microdilution broth method; conditions: CCM 1961, 24 h; summary of the method: as §2
Klebsiella pneumoniae [20] = assay: Antibacterial activity against Klebsiella pneumoniae D 11750/08 after 24 hrs by microdilution broth method; conditions: D 11750/08, 24 h; summary of the method: as §2
Enterococcus sp. [21] = assay: Antibacterial activity against Enterococcus sp. J 14365/08 after 24 hrs by microdilution broth method; conditions: J 14365/08, 24 h; summary of the method: as §2
Escherichia coli [22] = assay: Antibacterial activity against Escherichia coli CCM4517 after 48 hrs by microdilution broth method; conditions: CCM4517, 48 h; summary of the method: as §2
Escherichia coli [23] = assay: Antibacterial activity against Escherichia coli CCM4517 after 24 hrs by microdilution broth method; conditions: CCM4517, 24 h; summary of the method: as §2
Enterococcus sp. [24] = assay: Antibacterial activity against Enterococcus sp. J 14365/08 after 48 hrs by microdilution broth method; conditions: J 14365/08, 48 h; summary of the method: as §2
Klebsiella pneumoniae [25] = assay: Antibacterial activity against ESBL-positive Klebsiella pneumoniae J 14368/08 after 24 hrs by microdilution broth method; conditions: J 14368/08, 24 h; summary of the method: as §2
Klebsiella pneumoniae [26] = assay: Antibacterial activity against ESBL-positive Klebsiella pneumoniae J 14368/08 after 48 hrs by microdilution broth method; conditions: J 14368/08, 48 h; summary of the method: as §2

| SMILES | MIC (Mycobacterium kansasii [1]) [µM] | MIC (Mycobacterium avium [2]) [µM] | MIC (Mycobacterium kansasii [3]) [µM] | MIC (Mycobacterium kansasii [4]) [µM] | MIC (Mycobacterium kansasii [5]) [µM] | MIC [6] [µM] | MIC (Mycobacterium kansasii [7]) [µM] | MIC (Mycobacterium kansasii [8]) [µM] | MIC [9] [µM] | MIC (Mycobacterium avium [10]) [µM] | further results |
| --- | --- | --- | --- | --- | --- | --- | --- | --- | --- | --- | --- |
| O=C(Nc1cccc([N+](=O)[O-])c1)c1cccc([N+](=O)[O-])c1O | 62.5 (≈ 19 µg/mL) | > 500 | 250 (≈ 75.8 µg/mL) | 250 (≈ 75.8 µg/mL) | 62.5 (≈ 19 µg/mL) | 62.5 (≈ 19 µg/mL) | 250 (≈ 75.8 µg/mL) | 250 (≈ 75.8 µg/mL) | 62.5 (≈ 19 µg/mL) | > 500 | – |
| CC1(C)S[C@@H]2[C@H](NC(=O)Cc3ccccc3)C(=O)N2[C@H]1C(=O)O [PENICILLIN G] | – | – | – | – | – | – | – | – | – | – | MIC (Staphylococcus aureus [11]): 125 µM (≈ 41.8 µg/mL); MIC (Klebsiella pneumoniae [12]): 500 µM (≈ 167 µg/mL); MIC (Pseudomonas aeruginosa [13]): > 500 µM; MIC (Staphylococcus aureus [14]): 0.98 µM (≈ 0.328 µg/mL); MIC (Staphylococcus aureus [15]): 62.5 µM (≈ 20.9 µg/mL); MIC [16]: 250 µM (≈ 83.6 µg/mL); MIC [17]: 250 µM (≈ 83.6 µg/mL); MIC (Staphylococcus aureus [18]): 0.98 µM (≈ 0.328 µg/mL); MIC (Pseudomonas aeruginosa [19]): > 500 µM; MIC (Klebsiella pneumoniae [20]): 500 µM (≈ 167 µg/mL); MIC (Enterococcus sp. [21]): 7.81 µM (≈ 2.61 µg/mL); MIC (Escherichia coli [22]): 125 µM (≈ 41.8 µg/mL); MIC (Escherichia coli [23]): 125 µM (≈ 41.8 µg/mL); MIC (Enterococcus sp. [24]): 15.6 µM (≈ 5.22 µg/mL); MIC (Klebsiella pneumoniae [25]): > 500 µM; MIC (Klebsiella pneumoniae [26]): > 500 µM |
| O=C(Nc1ccc([N+](=O)[O-])c(C(F)(F)F)c1)c1cccc([N+](=O)[O-])c1O | 32 (≈ 11.9 µg/mL) | 500 (≈ 186 µg/mL) | 125 (≈ 46.4 µg/mL) | 62.5 (≈ 23.2 µg/mL) | 32 (≈ 11.9 µg/mL) | 16 (≈ 5.94 µg/mL) | 62.5 (≈ 23.2 µg/mL) | 62.5 (≈ 23.2 µg/mL) | 16 (≈ 5.94 µg/mL) | 250 (≈ 92.8 µg/mL) | – |
